Laboratory results reported in ChEMBL document CHEMBL1667789, “Synthesis of 4H-chromene, coumarin, 12H-chromeno[2,3-d]pyrimidine derivatives and some of their antimicrobial and cytotoxicity activities” (2011).
Calls of active or inactive are those of the source. No cut-off for these calls is given here.

Legend:
[1] = system: Bordetella bronchiseptica; experiment: Antimicrobial activity against Bordetella bronchiseptica ATCC 4617 at 25 ug/ml by agar diffusion method; format: functional
Procedure, shortened: (§1)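 Agar diffusion on Mueller-Hinton agar. Bacterial strains came from the NODCAR Microbiology laboratory culture collection. Ampicillin was the reference standard.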

[2] = system: Escherichia coli; experiment: Antimicrobial activity against Escherichia coli ATCC 14169 at 25 ug/ml by agar diffusion method; format: functional; procedure, shortened: as §1
[3] = system: Bacillus pumilus; experiment: Antimicrobial activity against Bacillus pumilus ATCC 14884 at 25 ug/ml by agar diffusion method; format: functional; procedure, shortened: as §1
[4] = system: Bacillus subtilis; experiment: Antimicrobial activity against Bacillus subtilis ATCC 6633 at 25 ug/ml by agar diffusion method; format: functional; procedure, shortened: as §1
[5] = system: Staphylococcus aureus; experiment: Antimicrobial activity against Staphylococcus aureus ATCC 29737 at 25 ug/ml by agar diffusion method; format: functional; conditions: for zone of inhibition at 25 µg/mL: read-out: DIZ; procedure, shortened: as §1
[6] = system: Staphylococcus epidermidis; experiment: Antimicrobial activity against Staphylococcus epidermidis ATCC 12228 at 25 ug/ml by agar diffusion method; format: functional; conditions: for zone of inhibition at 25 µg/mL: read-out: DIZ; procedure, shortened: as §1
[7] = system: Candida albicans; experiment: Antifungal activity against Candida albicans ATCC 10231 at 25 ug/ml by agar diffusion method; format: functional
Procedure, shortened: (§2)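 Agar diffusion on Sabouraud's agar. Fungal strains came from the NODCAR Microbiology laboratory culture collection. Mycostatine was the reference standard.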

[8] = system: Saccharomyces cerevisiae; experiment: Antifungal activity against Saccharomyces cerevisiae ATCC 9080 at 25 ug/ml by agar diffusion method; format: functional; procedure, shortened: as §2
[9] = system: MCF7; experiment: Cytotoxicity against human MCF7 cells; format: functional, cell-based
Procedure, shortened: (§3)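 Human tumour lines were MCF-7 (breast adenocarcinoma) and HCT (described as lung carcinoma). Cytotoxicity was read by a cell viability assay, with IC50 derived from it.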

[10] = system: Cancer cell lines; experiment: Cytotoxicity against human Lung cancer cells; format: functional, cell-based; procedure, shortened: as §3

In the case of `CCN(CC)c1ccc2c(c1)OC(N)=C(C#N)C2c1ccc(F)cc1` (stereo not given), the “diameter of the inhibition zone (DIZ)” value [1] is reported as “inactive”, the “diameter of the inhibition zone (DIZ)” value [2] is reported as “inactive” and the “diameter of the inhibition zone (DIZ)” value [3] is reported as “inactive”. For the same compound, the “diameter of the inhibition zone (DIZ)” value [4] was “inactive”, the “diameter of the inhibition zone (DIZ)” value [5] was “inactive” and the “diameter of the inhibition zone (DIZ)” value [6] was “inactive”. The “diameter of the inhibition zone (DIZ)” value [7] was “inactive”, the “diameter of the inhibition zone (DIZ)” value [8] was “inactive” and the Activity [9] was “Not toxic”. The Activity [10] was “Not toxic”.

In the case of `CCOC(=O)C1=C(N)Oc2cc(N(CC)CC)ccc2C1c1ccc(Br)cc1` (stereo not given), the “diameter of the inhibition zone (DIZ)” value [1] is reported as “inactive”, the “diameter of the inhibition zone (DIZ)” value [2] is reported as “inactive” and the “diameter of the inhibition zone (DIZ)” value [3] is reported as “inactive”. The “diameter of the inhibition zone (DIZ)” value [4] was “inactive”, the “diameter of the inhibition zone (DIZ)” value [5] was “inactive” and the “diameter of the inhibition zone (DIZ)” value [6] was “inactive”. The “diameter of the inhibition zone (DIZ)” value [7] was “inactive”, the “diameter of the inhibition zone (DIZ)” value [8] was “inactive” and the Activity [9] was “Not toxic”. For the same compound, the Activity [10] was “Not toxic”.

`CCN(CC)c1ccc2c(-c3ccc(F)cc3)c(C#N)c(=O)oc2c1` was tested, and the “diameter of the inhibition zone (DIZ)” value [1] was “inactive”, the “diameter of the inhibition zone (DIZ)” value [2] was “inactive” and the “diameter of the inhibition zone (DIZ)” value [3] was “inactive”. For the same compound, the “diameter of the inhibition zone (DIZ)” value [4] was “inactive”, the zone of inhibition at 25 µg/mL [5] was 13 mm and the zone of inhibition at 25 µg/mL [6] was 14 mm. The “diameter of the inhibition zone (DIZ)” value [7] was “inactive” and the “diameter of the inhibition zone (DIZ)” value [8] was “inactive”.

With `CCN(CC)c1ccc2c(c1)OC(/N=C/N)=C(C#N)C2c1ccc(Cl)cc1` (stereo not given) the “diameter of the inhibition zone (DIZ)” value [1] was “inactive”, the “diameter of the inhibition zone (DIZ)” value [2] was “inactive” and the “diameter of the inhibition zone (DIZ)” value [3] was “inactive”. For the same compound, the “diameter of the inhibition zone (DIZ)” value [4] was “inactive”, the “diameter of the inhibition zone (DIZ)” value [5] was “inactive” and the “diameter of the inhibition zone (DIZ)” value [6] was “inactive”. The “diameter of the inhibition zone (DIZ)” value [7] was “inactive” and the “diameter of the inhibition zone (DIZ)” value [8] was “inactive”.

With `CCN(CC)c1ccc2c(c1)OC(N(C(C)=O)C(C)=O)=C(C#N)C2c1ccc(Cl)cc1` (stereo not given) the “diameter of the inhibition zone (DIZ)” value [1] was “inactive”, the “diameter of the inhibition zone (DIZ)” value [2] was “inactive” and the “diameter of the inhibition zone (DIZ)” value [3] was “inactive”. The “diameter of the inhibition zone (DIZ)” value [4] was “inactive”, the “diameter of the inhibition zone (DIZ)” value [5] was “inactive” and the “diameter of the inhibition zone (DIZ)” value [6] was “inactive”. The “diameter of the inhibition zone (DIZ)” value [7] was “inactive” and the “diameter of the inhibition zone (DIZ)” value [8] was “inactive”.

With `CCN(CC)c1ccc2c(c1)OC(N)=C(C#N)C2c1ccc(Cl)cc1` (stereo not given) the “diameter of the inhibition zone (DIZ)” value [1] was “inactive”, the “diameter of the inhibition zone (DIZ)” value [2] was “inactive” and the “diameter of the inhibition zone (DIZ)” value [3] was “inactive”. The “diameter of the inhibition zone (DIZ)” value [4] was “inactive”, the zone of inhibition at 25 µg/mL [5] was 14 mm and the zone of inhibition at 25 µg/mL [6] was 15 mm. For the same compound, the “diameter of the inhibition zone (DIZ)” value [7] was “inactive” and the “diameter of the inhibition zone (DIZ)” value [8] was “inactive”.

Work on `CCN(CC)c1ccc2c(c1)Oc1ncnc(N)c1C2c1ccc(Cl)cc1` (stereo not given) yielded a zone of inhibition at 25 µg/mL ([1]; read-out: DIZ) of 21 mm, a zone of inhibition at 25 µg/mL ([2]; read-out: DIZ) of 20 mm and a zone of inhibition at 25 µg/mL ([3]; read-out: DIZ) of 25 mm. The zone of inhibition at 25 µg/mL ([4]; read-out: DIZ) was 21 mm, the zone of inhibition at 25 µg/mL [5] was 25 mm and the zone of inhibition at 25 µg/mL [6] was 24 mm. It also gave a zone of inhibition at 25 µg/mL ([7]; read-out: DIZ) of 15 mm and a zone of inhibition at 25 µg/mL ([8]; read-out: DIZ) of 20 mm.
